Bioassay records deposited in PubChem BioAssay by several laboratories.
A340 absorber = compound light absorbance at 340 nm, profiling panel, artefact control, biochemical, MLSMR library, data from PS, PMK, MK assays; compound absorbance at 340 nm, fold over control; fold change at 10 µM; 65,000 tested, under 10 active;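 active = at 10 µM dose, initial 340 nm absorbance at least 2 fold that of control wells; inactive = change under 2 fold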;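 also: initial absorbance extrapolated from kinetic A340 decline of NADH oxidation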
AP ELISA ortho = alternative complement pathway inhibitors, primary screen, biochemical, ELISA, human serum, orthogonally pooled compounds; LPS-coated ELISA, C3 deposition; tested in compound mixtures; inhibition, % at 5 µM; 62,000 tested, 0.08% active; AID 1235, 2008;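 active = inhibition above 30% in each of the two pooled mixtures holding the compound, so the lower value exceeds 30%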;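 also: 0% = serum in Mg-EGTA without compound and 100% = EDTA serum blank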
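Assay system: Human serum alternative complement pathway, C3 deposition on LPS-coated wells | Incubation: 1 h serum-compound exposure at 37 °C | Doses: 5 µM per compound in ten-compound mixtures | Read-out: Percent inhibition | Technique: ELISA with HRP anti-human C3 antibody, TMB substrate, absorbance 450 nm | Replication: Two pool placements per compound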
HePTP inhibitor = inhibitors of human HePTP phosphatase, primary screen, biochemical, absorbance, leukemia target; Tyrosine-protein phosphatase non-receptor type 7 (Homo sapiens), P35236; recombinant HePTP phosphatase activity, OD absorbance; inhibition, % at 20 µM; 110,000 tested, 0.64% active; AID 521, 2006; in the data active = inhibition above about 50%;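 also: plate controls were vehicle for no effect and reference inhibitor for full effect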
Target sequence (P35236 whole entry, looked up): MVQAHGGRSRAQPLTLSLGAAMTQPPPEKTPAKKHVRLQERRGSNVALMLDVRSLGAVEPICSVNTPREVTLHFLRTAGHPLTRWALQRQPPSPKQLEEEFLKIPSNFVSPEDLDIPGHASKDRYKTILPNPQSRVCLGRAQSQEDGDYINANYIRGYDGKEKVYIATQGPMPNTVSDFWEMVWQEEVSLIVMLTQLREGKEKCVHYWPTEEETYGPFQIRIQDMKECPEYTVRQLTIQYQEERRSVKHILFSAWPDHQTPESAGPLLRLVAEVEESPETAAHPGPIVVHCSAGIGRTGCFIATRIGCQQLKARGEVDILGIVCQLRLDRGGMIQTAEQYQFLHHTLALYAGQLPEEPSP
* = called active by the depositor; . = not tested or not shown; ! = repeats disagree. Sampled rows, rich in hits. Any-hit rate of the full collection: about 0.62%.

SMILES | A340 absorber | AP ELISA ortho | HePTP inhibitor
Cc1cccc(OCC(=O)N/N=C/c2ccncc2)c1 | . | . | 5.8
Cc1c(/C=C/c2nc3ccccc3c(=O)n2-c2ccc([N+](=O)[O-])cc2)c2ccccc2n1C | . | . | 80.6*
C=CCN1C(=O)/C(=C/c2cccc([N+](=O)[O-])c2)C(=O)NC1=S | . | . | 9.9
CN(C)c1ccc(/C=C2\SC(=O)N(c3ccc(Cl)cc3)C2=O)cc1 | . | . | -5.8
COc1ccc(CCNC(=O)c2ccc(OC)c(OC)c2)cc1 | . | . | -9.1
C=CCN1C(=O)/C(=C/c2ccc(C)cc2)C(=O)NC1=S | . | . | 8.7
O=c1[nH]ncc2c3ccccc3n(Cc3ccccc3)c12 | 1 | -3.2 | -0.5
O=C(CC1S\C(=N/N=C/C=C/c2ccccc2)NC1=O)Nc1ccc(C(=O)O)cc1 (stereo unspecified) | . | . | 33.4
O=P(CCN1CCOC1c1cccnc1)(c1ccccc1)c1ccccc1 (stereo unspecified) | . | . | -12.8
CCC1(C)Cc2c(sc3nc4n(c(=O)c23)CCS4)CO1 (stereo unspecified) | 1.03 | . | 3.0
Cc1[nH]c2ccccc2c1/C=C/c1nc2ccccc2c(=O)n1-c1ccc([N+](=O)[O-])cc1 | . | . | 10.0
CC(C)(C)NC(=O)C1CN(S(=O)(=O)c2ccccc2)CCN1S(=O)(=O)c1ccccc1 (stereo unspecified) | 1.02 | 12.3 | -1.6
Cc1ccccc1C1=N/C(=C\c2ccc(Br)o2)C(=O)O1 | . | . | 59.5*
COc1ccccc1/C=C1\SC(=S)N(c2cccc(C)c2)C1=O | . | . | -12.4
O=C(C1CN(S(=O)(=O)c2ccccc2)CCN1S(=O)(=O)c1ccccc1)N1CCCCCC1 (stereo unspecified) | 1.04 | 0.6 | 50.1*!
Cc1c(-c2cccc(Cl)c2)nc2ccccc2c1C(=O)O | . | . | 104.7*
CCn1c2ccccc2c2nnc(N/N=C/c3cccc(I)c3)nc21 | . | . | 9.2
CCN1C(=O)/C(=C\c2ccc(-c3ccc([N+](=O)[O-])cc3Br)o2)SC1=S | . | . | -8.1
O=C1NC(=S)N/C1=C/c1ccc(OCc2cccc(C(=O)O)c2)cc1 | . | . | 103.1*
CC(=O)NN1C(=O)/C(=C\c2ccc(I)o2)SC1=S | . | . | 2.7
O=C1/C(=C\c2ccc(O)cc2)SC(=S)N1c1cccc(C(F)(F)F)c1 | . | . | 10.0
CCOC(=O)c1[nH]c2ccc(F)cc2c1NC(=O)CN1CCc2cc(OC)c(OC)cc2C1 | 1.02 | 34.8* | 0.0
C=CCN1C(=O)/C(=C\c2ccc(-c3ccc(Br)cc3)o2)C(=O)NC1=S | . | . | 100.4*
O=C(O)CCCC(=O)OCc1ccco1 | . | . | 102.1*
O=C1NCC(Cn2c3ccccc3c3ccccc32)O1 (stereo unspecified) | . | . | 103.9*
SMILES | A340 absorber | AP ELISA ortho | HePTP inhibitor
CCc1cc(=O)oc2cc(C)cc(OCC(=O)c3ccccc3)c12 | . | . | 6.7
COc1ccc(N2C(=O)CC(N3CCN(C(c4ccccc4)c4ccc(Cl)cc4)CC3)C2=O)cc1 (stereo unspecified) | . | . | 104.7*
O=C(/C=C\c1ccc(-c2cc(Cl)ccc2Cl)o1)c1ccccc1 | . | . | -2.4
O=C(O)CN1C(=O)/C(=C\c2cc([N+](=O)[O-])ccc2Cl)SC1=S | . | . | 34.3
C/C(=N/NC(=O)c1ccc(Br)cc1)c1ccc(Cl)cc1 | . | . | -15.3
O=C(c1ccc([N+](=O)[O-])cc1)N1CCN(Cc2ccc(F)cc2)CC1 | . | . | 10.2
COc1ccc(-c2n[nH]c(=S)n2/N=C/c2cccs2)cc1 | . | . | -3.8
Cc1c(-c2ccc(Cl)cc2Cl)nc2ccccc2c1C(=O)O | . | . | -1.0
Cc1ccc(/C(N)=N/OC(=O)COc2ccccc2C)cc1 | . | . | -0.6
C=CCN1C(=O)/C(=C\c2ccc(-c3cccc([N+](=O)[O-])c3)o2)C(=O)NC1=S | . | . | 96.3*
CC(C)OC(=O)c1cccc(C(=O)OCc2ccco2)n1 | 0.98 | 10.1 | 1.2
COc1cc(Br)cc(/C=N/NC(=O)COc2cccc(Cl)c2)c1O | . | . | 98.9*
O=C(O)CCCN1C(=O)/C(=C\c2ccc(-c3cccc([N+](=O)[O-])c3)o2)SC1=S | . | . | 97.4*
CC(C)(C)c1ccc(C(C)(C)C)c(O)c1O | . | . | -2.0
COc1ccc(C(=O)n2nc(-c3ccco3)nc2SC)cc1OC | 1.04 | 101.6* | 5.2
O=C(NNc1nc(-c2ccccc2)c2cc(Cl)ccc2n1)c1ccc(Cl)cc1Cl | . | . | 3.9
Cc1ccccc1NC1CC(C)N(C(=O)c2ccccc2)c2c(C)cccc21 (stereo unspecified) | . | . | 103.0*
Cc1ccc(Br)cc1S(=O)(=O)n1nnc2ccccc21 | . | . | -3.1
COc1cc(/C=N/n2cnnc2)ccc1OCc1cccc2ccccc12 | . | . | 4.1
CCCC(=Nc1cccc([N+](=O)[O-])c1)C1=C(O)CC(C)(C)CC1=O | . | . | 60.9*
Cc1c(NC(=O)c2ccc(CN(c3ccccc3)S(C)(=O)=O)cc2)c(=O)n(-c2ccccc2)n1C | . | . | 2.1
CC(C)c1ccc(N2C(=O)NC(=O)/C(=C/c3ccc(I)o3)C2=O)cc1 | . | . | 32.1
COc1cccc(NC(=O)COc2ccccc2C)c1 | . | . | -16.7
O=S(c1ccc2ccccc2c1)N1CCOCC1 (stereo unspecified) | . | . | -14.2
C=CCN1C(=O)/C(=C\c2cc(Br)cc(Cl)c2O)C(=O)NC1=S | . | . | -2.7
SMILES | A340 absorber | AP ELISA ortho | HePTP inhibitor
COc1cc(NC(=O)COc2ccc(Cl)cc2)ccc1NC(=O)c1ccco1 | . | . | 4.6
Oc1[nH]c2ccccc2c1C1=NCCCC1 | 1.18 | 7.6 | 11.0
O=C(Nc1ccc(Cl)cc1)N1CCN(c2ccc(Cl)cc2)CC1 | . | . | 5.3
COc1cccc(C(c2c(C)[nH]n(-c3ccccc3)c2=O)c2c(C)[nH]n(-c3ccccc3)c2=O)c1O | . | . | -14.5
CC(C)(C)Sc1nc(O)cc(=O)[nH]1 | 1.05 | 34.0* | 1.5
Cc1cc(C(=O)Nc2nc(-c3ccc(Cl)cc3)cs2)ccc1[N+](=O)[O-] | . | . | -19.2
O=C(O)c1ccc(-c2ccc(C=C3C(=O)c4ccccc4C3=O)o2)cc1Cl | . | . | 52.1*
